The source made the active and inactive calls. The calls are words filed in the database; no cut-off is given here.
Tests used:
Quadruplex DNA [1] = assay: Stabilization of F21T telomeric G-quadruplex DNA (unknown origin) assessed as change in melting temperature at 1 uM by FRET assay; type: nucleic-acid assay
How it was run: (§1)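 FRET melting: 0.2 µM F21T or F10T (FAM/TAMRA-labelled), with or without 1.0 µM ligand, in 10 mM Tris-HCl pH 7.4 with 60 mM KCl. Excitation 470 nm, emission 530 nm, read every 1 °C from 37–99 °C at 1 °C/min with a 30 s hold. ΔTm = Tm(DNA+ligand) − Tm(DNA).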

[2] = Stabilization of F10T hairpin duplex DNA (unknown origin) assessed as change in melting temperature at 1 uM by FRET assay; how it was run: as §1
Quadruplex DNA [3] = assay: Stabilization of F21T telomeric G-quadruplex DNA (unknown origin) at 1 uM in presence of non-fluorescent duplex DNA ds26 by FRET assay; type: nucleic-acid assay
How it was run: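 Competition FRET: 0.2 µM F21T with 1 µM ligand, plus or minus unlabelled duplex ds26 at 3 µM (15-fold) or 10 µM (50-fold), in 10 mM Tris-HCl pH 7.4 with 60 mM KCl. Melting monitored at 470/530 nm over 37–99 °C.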

[4] = Binding affinity to hairpin duplex DNA (unknown origin) at 40 uM by SPR method
How it was run: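 SPR: biotinylated HTG21 or hairpin DNA (200 nM) was folded in 50 mM Tris-HCl pH 7.4 with 100 mM KCl and captured to about 1,000 RU on an NLC chip against a blank reference cell. Ligand at 0.625–40 µM was injected at 25 µL/min (400 s association, 300 s dissociation) at 25 °C. The chip was regenerated with 1 M KCl and blank sensorgrams were subtracted.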

U2OS [5] = assay: Antiproliferative activity against human U2OS cells after 48 hrs by MTT assay; type: functional, cell-based
How it was run: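 Cells seeded at 5.0×10^3 per well and exposed to a range of compound concentrations for 48 h. MTT (2.5 mg/mL solution) was then added for 4 h, formazan was dissolved in DMSO, and OD was read at 570 nm. HL-60 was grown in RPMI-1640 with 10% FBS, the other lines in DMEM with 10% FBS, at 37 °C and 5% CO2. Triplicates; IC50 taken from mean OD versus concentration curves.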

Quadruplex DNA [6] = assay: Stabilization of telomeric G-quadruplex DNA in human SiHa cells assessed as increase in BG4 foci per nucleus at 2 uM after 24 hrs by DAPI staining-based immunofluorescence method relative to control; type: cell-based
How it was run: (§2)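 Cells were treated 24 h with 2 µM compound or 0.1% DMSO, then fixed (4% paraformaldehyde), permeabilized (0.5% Triton X-100) and blocked (5% goat serum). Staining used BG4 (80 ng/µL, 37 °C 3 h) with anti-FLAG, and/or γ-H2AX, TRF2 or POT1 antibodies at 4 °C overnight. Alexa 488/555 secondaries and DAPI followed. Foci or co-localized foci per nucleus were counted by confocal microscopy; mean ± SEM, two-tailed unpaired t test.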

Quadruplex DNA [7] = assay: Stabilization of telomeric G-quadruplex DNA in human SiHa cells assessed as induction of DNA damage response by measuring gamma-H2AX foci formation per nucleus at 2 uM after 24 hrs by DAPI staining-based immunofluorescence method relative to control; type: cell-based; how it was run: as §2
Quadruplex DNA [8] = assay: Stabilization of telomeric G-quadruplex DNA in human SiHa cells assessed as induction of DNA damage response by measuring co-localization of gamma-H2AX and TRF2 foci per nucleus at 2 uM after 24 hrs by DAPI staining-based double immunofluorescence method; type: cell-based; how it was run: as §2
SiHa [9] = assay: Effect on POT1 expression in human SiHa cells at 1 uM after 48 hrs by Western blot method; type: functional, cell-based
Quadruplex DNA [10] = assay: Stabilization of telomeric G-quadruplex DNA in human SiHa cells assessed as induction of telomere uncapping by measuring formation of anaphase bridge at 1 uM after 48 hrs by DAPI staining-based laser scanning microscopic method; type: cell-based
How it was run: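 SiHa cells were treated with 1 µM compound for 48 h, fixed in 2% formaldehyde/0.2% glutaraldehyde for 15 min, and stained with 2 µg/mL DAPI at 37 °C for 3 h. Confocal imaging followed. Anaphase-bridge frequency is the fraction of cells with bridges; at least 50 anaphase cells per experiment.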

Quadruplex DNA [11] = assay: Stabilization of telomeric G-quadruplex DNA in human SiHa cells assessed as induction of telomere uncapping by measuring formation of micronuclei at 1 uM after 48 hrs by DAPI staining-based laser scanning microscopic method; type: cell-based
Quadruplex DNA [12] = assay: Stabilization of telomeric G-quadruplex DNA in human SiHa cells assessed as decrease in TRF length at 0.5 to 1 uM after 21 days by chemiluminescence detection method; type: cell-based
How it was run: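 SiHa cells were kept 21 days with 0.5 or 1 µM compound or 0.1% DMSO, with medium and compound renewed every 3 days. Genomic DNA was cut with HinfI/RsaI, run on 0.8% agarose, blotted to nylon, baked at 120 °C for 20 min, and TRF length detected by chemiluminescence.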

Quadruplex DNA [13] = assay: Stabilization of telomeric G-quadruplex DNA in human SiHa cells assessed as levels of metaphase chromosome having at least one telomere end loss at 1 uM after 48 hrs by Tamra-OO-[TTAGGG]3 PNA probe and DAPI staining-based FISH assay relative to control; type: cell-based
How it was run: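 Metaphase spreads from SiHa cells treated 48 h with 1 µM compound or 0.1% DMSO were hybridized with a telomeric PNA probe and counterstained with DAPI. The share of chromosomes with at least one telomere-free end was scored; mean ± SEM, two-tailed unpaired t test.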

SiHa [14] = assay: Cell cycle arrest in human SiHa cells assessed as accumulation at G2/M phase at 1 uM after 12 hrs by propidium iodide staining-based flow cytometric method; type: functional
How it was run: (§3)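 SiHa or U2OS cells (2.0×10^5 per well) were treated with compound or DMSO for 12 h, fixed in ice-cold 70% ethanol overnight, and stained with 50 µg/mL PI plus RNase A for 30 min at room temperature in the dark. 10,000 events were collected by flow cytometry to give the phase distribution.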

U2OS [15] = assay: Cell cycle arrest in human U2OS cells assessed as accumulation at G2/M phase at 1 uM after 12 hrs by propidium iodide staining-based flow cytometric method; type: functional; how it was run: as §3
SiHa [16] = assay: Induction of apoptosis in human SiHa cells at 2 uM after 96 hrs by annexin V-FITC/propidium iodide staining-based flow cytometric method relative to control; type: functional
How it was run: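 SiHa cells were treated with compound or DMSO for 96 h, washed, resuspended in binding buffer, and stained with Annexin V-FITC and PI for 15 min in the dark. Apoptotic percentage was measured by flow cytometry; mean ± SEM.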

SiHa [17] = assay: Antitumor activity against human SiHa cells xenografted in BALB/C-nu/nu mouse assessed as tumor growth inhibition at 10 mg/kg, ip administered daily for 3 weeks measured post last dose relative to vehicle-treated control; type: functional; conditions: 504 h, read-out: TGI
How it was run: (§4)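 SiHa cells (1×10^7 per 100 µL, serum-free DMEM) were injected subcutaneously. Grown tumors were divided into pieces and implanted into BALB/C-nu/nu mice. Caliper volume (1/2 × L × W²) and body weight were recorded daily; tumors were weighed at the end.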

SiHa [18] = assay: Antitumor activity against human SiHa cells xenografted in BALB/C-nu/nu mouse assessed as tumor growth inhibition at 20 mg/kg, ip administered daily for 3 weeks measured post last dose relative to vehicle-treated control; type: functional; conditions: 504 h, read-out: TGI; how it was run: as §4

ΔTm (Quadruplex DNA [1]): 23.5 °C | ΔTm [2]: 0.1 °C | Activity (Quadruplex DNA [3]): Active | Activity [4]: inactive | IC50 (U2OS [5]): 3.2 µM
SMILES: CN(C)CCCNc1cc2nc(/C=C3\C(=O)Nc4cc(N5CCN(C)CC5)ccc43)[nH]c(=O)c2cc1F
fold change (FC) (Quadruplex DNA [6]): 2 | fold change (FC) (Quadruplex DNA [7]): 3 | Activity (Quadruplex DNA [8]): Active | Activity (SiHa [9]): inactive | Activity (Quadruplex DNA [10]): Active | Activity (Quadruplex DNA [11]): Active | Activity (Quadruplex DNA [12]): Active | Activity (Quadruplex DNA [13]): 31% | Activity (SiHa [14]): Active | Activity (U2OS [15]): Active | Activity (SiHa [16]): 60% | inhibition in vivo at 10 mg/kg (SiHa [17]): 29% | inhibition in vivo at 20 mg/kg (SiHa [18]): 65.2%

Source: ChEMBL document CHEMBL4177752, “Discovery of Novel Schizocommunin Derivatives as Telomeric G-Quadruplex Ligands That Trigger Telomere Dysfunction and the Deoxyribonucleic Acid (DNA) Damage Response” (J Med Chem, 2018)
